Measurements as given in ChEMBL document CHEMBL4184148 (Bioorg Med Chem Lett, 2017).

What was measured:
[1] = target: Tyrosine-protein kinase Fer (Homo sapiens) (UniProt P16591); assay: Binding affinity to wild-type human partial length FER (S542 to T822 residues) expressed in Escherichia coli BL21 at 1 uM by Kinomescan method relative to control
[2] = target: Mitogen-activated protein kinase kinase kinase 14 (Homo sapiens) (UniProt Q99558); assay: Binding affinity to wild-type human partial length NIK (L318 to P947 residues) expressed in HEK293 cells at 1 uM by Kinomescan method relative to control; assay type: cell-based
[3] = target: Calcium/calmodulin-dependent protein kinase type II subunit alpha (Homo sapiens) (UniProt Q9UQM7); assay: Binding affinity to wild-type human partial length CAMK2A (M1 to K328 residues) expressed in Escherichia coli BL21 at 1 uM by Kinomescan method relative to control
[4] = target: cGMP-dependent protein kinase 2 (Homo sapiens) (UniProt Q13237); assay: Binding affinity to wild-type human partial length PRKG2 (S422 to F762 residues) expressed in HEK293 cells at 1 uM by Kinomescan method relative to control; assay type: cell-based
Chain of cGMP-dependent protein kinase 2 (Homo sapiens) (Q13237 whole entry, the tested form may be a part, canonical isoform): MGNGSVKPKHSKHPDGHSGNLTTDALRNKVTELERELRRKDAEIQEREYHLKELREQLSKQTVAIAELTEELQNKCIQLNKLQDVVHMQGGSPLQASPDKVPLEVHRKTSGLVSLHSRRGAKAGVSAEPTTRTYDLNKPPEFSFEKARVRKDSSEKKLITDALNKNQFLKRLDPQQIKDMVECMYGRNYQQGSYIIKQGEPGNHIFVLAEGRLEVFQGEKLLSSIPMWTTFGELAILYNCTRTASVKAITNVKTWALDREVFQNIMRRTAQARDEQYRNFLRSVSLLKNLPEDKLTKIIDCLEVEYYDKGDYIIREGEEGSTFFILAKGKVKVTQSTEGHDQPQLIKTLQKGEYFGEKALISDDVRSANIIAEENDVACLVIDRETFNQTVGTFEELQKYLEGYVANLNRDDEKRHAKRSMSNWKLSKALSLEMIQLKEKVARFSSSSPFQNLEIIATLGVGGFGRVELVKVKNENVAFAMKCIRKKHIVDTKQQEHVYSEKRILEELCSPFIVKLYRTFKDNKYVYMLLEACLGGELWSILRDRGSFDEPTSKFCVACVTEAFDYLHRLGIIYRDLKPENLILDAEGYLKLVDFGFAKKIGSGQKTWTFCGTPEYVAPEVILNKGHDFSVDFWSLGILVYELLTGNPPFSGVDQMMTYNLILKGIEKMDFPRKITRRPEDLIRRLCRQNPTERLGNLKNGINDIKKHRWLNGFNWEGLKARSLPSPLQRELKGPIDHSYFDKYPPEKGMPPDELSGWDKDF

[5] = target: Casein kinase I isoform alpha (Homo sapiens) (UniProt P48729); assay: Binding affinity to wild-type human partial length CSNK1A1 (M1 to L450 residues) expressed in HEK293 cells at 1 uM by Kinomescan method relative to control; assay type: cell-based
Chain of Casein kinase I isoform alpha (Homo sapiens) (P48729 2-337 limits assumed): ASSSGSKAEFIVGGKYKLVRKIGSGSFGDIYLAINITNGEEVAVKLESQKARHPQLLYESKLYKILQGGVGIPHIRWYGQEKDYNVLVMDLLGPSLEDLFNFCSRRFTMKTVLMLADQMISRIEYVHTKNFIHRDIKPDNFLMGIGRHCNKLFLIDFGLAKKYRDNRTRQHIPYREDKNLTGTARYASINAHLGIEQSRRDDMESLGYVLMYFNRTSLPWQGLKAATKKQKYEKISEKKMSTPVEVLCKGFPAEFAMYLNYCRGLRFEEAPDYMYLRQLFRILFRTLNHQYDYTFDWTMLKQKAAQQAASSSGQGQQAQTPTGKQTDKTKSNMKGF

[6] = system: Phosphatidylinositol 4,5-bisphosphate 3-kinase catalytic subunit alpha isoform (Homo sapiens), P42336 [E545K]; assay: Binding affinity to human partial length PIK3CA E545K mutant (R108 to N1068 residues) expressed in HEK293 cells at 1 uM by Kinomescan method relative to control; assay type: cell-based
[7] = target: Calcium/calmodulin-dependent protein kinase kinase 1 (Homo sapiens) (UniProt Q8N5S9); assay: Binding affinity to wild-type human partial length CAMKK1 (R65 to E414 residues) expressed in Escherichia coli BL21 at 1 uM by Kinomescan method relative to control
Chain of Calcium/calmodulin-dependent protein kinase kinase 1 (Homo sapiens) (Q8N5S9 whole entry, looked up, the tested form may be a part): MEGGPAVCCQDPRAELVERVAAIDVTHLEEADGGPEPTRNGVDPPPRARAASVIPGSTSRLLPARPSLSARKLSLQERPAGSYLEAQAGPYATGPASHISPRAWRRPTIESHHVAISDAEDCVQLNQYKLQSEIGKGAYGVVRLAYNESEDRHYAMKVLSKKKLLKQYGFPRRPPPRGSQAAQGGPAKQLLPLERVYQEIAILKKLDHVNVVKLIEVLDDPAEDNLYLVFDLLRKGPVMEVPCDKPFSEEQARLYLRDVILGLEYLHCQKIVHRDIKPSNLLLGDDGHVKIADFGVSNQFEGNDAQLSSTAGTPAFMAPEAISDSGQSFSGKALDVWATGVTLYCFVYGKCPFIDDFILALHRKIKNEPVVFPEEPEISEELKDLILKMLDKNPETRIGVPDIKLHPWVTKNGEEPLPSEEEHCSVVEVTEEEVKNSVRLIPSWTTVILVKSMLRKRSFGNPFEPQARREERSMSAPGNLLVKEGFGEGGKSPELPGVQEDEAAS

[8] = system: Tyrosine-protein kinase ABL1 (Homo sapiens), P00519 [Y253F]; assay: Binding affinity to human phosphorylated ABL1 Y253F mutant (S229 to K512 residues) expressed in HEK293 cells at 1 uM by Kinomescan method relative to control; assay type: cell-based
[9] = target: Cytoplasmic tyrosine-protein kinase BMX (Homo sapiens) (UniProt P51813); assay: Binding affinity to wild-type human full length BMX (M1 to H675 residues) expressed in Escherichia coli BL21 at 1 uM by Kinomescan method relative to control
[10] = target: Vascular endothelial growth factor receptor 2 (Homo sapiens) (UniProt P35968); assay: Binding affinity to wild-type human partial length VEGFR2 (R787 to P1253 residues) expressed in HEK293 cells at 1 uM by Kinomescan method relative to control; assay type: cell-based
[11] = target: Proto-oncogene tyrosine-protein kinase ROS (Homo sapiens) (UniProt P08922); assay: Binding affinity to wild-type human partial length ROS1 (A1921 to N2240 residues) expressed in Escherichia coli BL21 at 1 uM by Kinomescan method relative to control
[12] = target: cGMP-dependent protein kinase 1 (Homo sapiens) (UniProt Q13976); assay: Binding affinity to wild-type human partial length PRKG1 (L339 to F686 residues) expressed in Escherichia coli BL21 at 1 uM by Kinomescan method relative to control
[13] = target: Ribosomal protein S6 kinase alpha-3 (Homo sapiens) (UniProt P51812); assay: Binding affinity to wild-type human partial length N-terminal RSK3 kinase domain 1 (M1 to Q385 residues) expressed in Escherichia coli BL21 at 1 uM by Kinomescan method relative to control
Chain of Ribosomal protein S6 kinase alpha-3 (Homo sapiens) (P51812 whole entry, the tested form may be a part): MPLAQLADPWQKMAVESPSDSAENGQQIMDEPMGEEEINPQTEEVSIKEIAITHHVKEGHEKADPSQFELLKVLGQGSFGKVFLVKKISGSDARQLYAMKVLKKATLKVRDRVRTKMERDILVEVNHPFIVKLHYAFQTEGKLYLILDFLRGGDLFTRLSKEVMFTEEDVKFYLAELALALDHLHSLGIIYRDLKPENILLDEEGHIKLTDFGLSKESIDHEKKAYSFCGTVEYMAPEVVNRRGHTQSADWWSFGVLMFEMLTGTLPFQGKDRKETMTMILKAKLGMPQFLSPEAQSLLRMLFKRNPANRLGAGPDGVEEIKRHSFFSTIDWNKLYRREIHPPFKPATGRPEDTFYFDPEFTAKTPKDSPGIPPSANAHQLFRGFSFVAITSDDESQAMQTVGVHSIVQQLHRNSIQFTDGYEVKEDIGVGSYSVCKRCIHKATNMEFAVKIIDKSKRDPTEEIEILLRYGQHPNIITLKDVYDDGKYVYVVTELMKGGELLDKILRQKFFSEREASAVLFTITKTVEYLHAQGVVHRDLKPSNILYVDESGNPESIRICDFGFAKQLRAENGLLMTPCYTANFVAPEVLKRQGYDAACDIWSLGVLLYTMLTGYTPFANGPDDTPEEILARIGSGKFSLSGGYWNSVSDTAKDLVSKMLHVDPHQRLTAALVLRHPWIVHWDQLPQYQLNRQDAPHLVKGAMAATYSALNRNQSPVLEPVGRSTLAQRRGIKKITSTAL

[14] = target: Serine/threonine-protein kinase MRCK alpha (Homo sapiens) (UniProt Q5VT25); assay: Binding affinity to wild-type human partial length MRCKA (L57 to V418 residues) expressed in Escherichia coli BL21 at 1 uM by Kinomescan method relative to control
[15] = target: Wee1-like protein kinase (Homo sapiens) (UniProt P30291); assay: Binding affinity to wild-type human partial length WEE1 (M291 to K575 residues) expressed in Escherichia coli BL21 at 1 uM by Kinomescan method relative to control
Chain of Wee1-like protein kinase (Homo sapiens) (P30291 whole entry, looked up, the tested form may be a part): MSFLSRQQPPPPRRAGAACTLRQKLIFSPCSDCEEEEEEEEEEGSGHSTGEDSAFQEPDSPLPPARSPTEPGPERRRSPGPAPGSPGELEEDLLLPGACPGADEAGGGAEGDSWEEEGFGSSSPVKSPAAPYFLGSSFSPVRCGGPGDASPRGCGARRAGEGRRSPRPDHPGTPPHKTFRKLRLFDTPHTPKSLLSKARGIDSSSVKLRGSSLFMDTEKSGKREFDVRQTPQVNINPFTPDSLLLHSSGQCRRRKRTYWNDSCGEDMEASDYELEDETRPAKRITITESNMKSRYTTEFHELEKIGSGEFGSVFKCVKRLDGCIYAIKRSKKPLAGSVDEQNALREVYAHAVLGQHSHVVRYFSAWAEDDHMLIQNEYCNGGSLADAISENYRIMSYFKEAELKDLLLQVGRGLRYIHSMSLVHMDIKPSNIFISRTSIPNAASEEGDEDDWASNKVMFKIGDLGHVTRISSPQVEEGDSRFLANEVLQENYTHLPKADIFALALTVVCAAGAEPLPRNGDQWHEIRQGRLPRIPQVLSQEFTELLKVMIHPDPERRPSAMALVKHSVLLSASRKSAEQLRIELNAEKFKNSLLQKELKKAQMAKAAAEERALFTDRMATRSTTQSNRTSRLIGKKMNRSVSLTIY

[16] = target: Uncharacterized serine/threonine-protein kinase SBK3 (Homo sapiens) (UniProt P0C264); assay: Binding affinity to wild-type human partial length SgK110 (L22 to R329 residues) expressed in Escherichia coli BL21 at 1 uM by Kinomescan method relative to control
HeLa = assay: Cytotoxicity against human HeLa cells assessed as reduction in cell viability after 72 hrs by CellTiter-Glo assay; assay type: functional, cell-based
In short: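 Cells were treated across a dose-response range for 72 h, and viability was read by CellTiter-Glo luminescence. Measurements were made in triplicate and reported with standard error.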

[17] = target: Cyclin-dependent kinase 14 (Homo sapiens) (UniProt O94921); assay: Binding affinity to wild-type human full length PFTK1 (M1 to H451 residues) expressed in Escherichia coli BL21 at 1 uM by Kinomescan method relative to control
In short: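 Kinome-wide competition binding panel run by an outside provider, with each compound tested at a single concentration. Activity is read against the kinase panel.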

[18] = target: BDNF/NT-3 growth factors receptor (Homo sapiens) (UniProt Q16620); assay: Binding affinity to wild-type human partial length TRKB (Q547 to G838 residues) expressed in HEK293 cells at 1 uM by Kinomescan method relative to control; assay type: cell-based
[19] = system: Tyrosine-protein kinase ABL1 (Homo sapiens), P00519 [H396P]; assay: Binding affinity to human phosphorylated ABL1 H396P mutant (S229 to K512 residues) expressed in HEK293 cells at 1 uM by Kinomescan method relative to control; assay type: cell-based
[20] = system: Tyrosine-protein kinase ABL1 (Homo sapiens), P00519 [E255K]; assay: Binding affinity to human phosphorylated ABL1 E255K mutant (S229 to K512 residues) expressed in HEK293 cells at 1 uM by Kinomescan method relative to control; assay type: cell-based
[21] = target: Platelet-derived growth factor receptor alpha (Homo sapiens) (UniProt P16234); assay: Binding affinity to wild-type human partial length PDGFRA (V575 to D1002 residues) expressed in HEK293 cells at 1 uM by Kinomescan method relative to control; assay type: cell-based
[22] = target: Tyrosine-protein kinase Yes (Homo sapiens) (UniProt P07947); assay: Binding affinity to wild-type human partial length YES (T257 to L543 residues) expressed in Escherichia coli BL21 at 1 uM by Kinomescan method relative to control
[23] = target: Serine/threonine-protein kinase LATS1 (Homo sapiens) (UniProt O95835); assay: Binding affinity to wild-type human partial length LATS1 (Q678 to V1130 residues) expressed in Escherichia coli BL21 at 1 uM by Kinomescan method relative to control
Chain of Serine/threonine-protein kinase LATS1 (Homo sapiens) (O95835 whole entry, the tested form may be a part): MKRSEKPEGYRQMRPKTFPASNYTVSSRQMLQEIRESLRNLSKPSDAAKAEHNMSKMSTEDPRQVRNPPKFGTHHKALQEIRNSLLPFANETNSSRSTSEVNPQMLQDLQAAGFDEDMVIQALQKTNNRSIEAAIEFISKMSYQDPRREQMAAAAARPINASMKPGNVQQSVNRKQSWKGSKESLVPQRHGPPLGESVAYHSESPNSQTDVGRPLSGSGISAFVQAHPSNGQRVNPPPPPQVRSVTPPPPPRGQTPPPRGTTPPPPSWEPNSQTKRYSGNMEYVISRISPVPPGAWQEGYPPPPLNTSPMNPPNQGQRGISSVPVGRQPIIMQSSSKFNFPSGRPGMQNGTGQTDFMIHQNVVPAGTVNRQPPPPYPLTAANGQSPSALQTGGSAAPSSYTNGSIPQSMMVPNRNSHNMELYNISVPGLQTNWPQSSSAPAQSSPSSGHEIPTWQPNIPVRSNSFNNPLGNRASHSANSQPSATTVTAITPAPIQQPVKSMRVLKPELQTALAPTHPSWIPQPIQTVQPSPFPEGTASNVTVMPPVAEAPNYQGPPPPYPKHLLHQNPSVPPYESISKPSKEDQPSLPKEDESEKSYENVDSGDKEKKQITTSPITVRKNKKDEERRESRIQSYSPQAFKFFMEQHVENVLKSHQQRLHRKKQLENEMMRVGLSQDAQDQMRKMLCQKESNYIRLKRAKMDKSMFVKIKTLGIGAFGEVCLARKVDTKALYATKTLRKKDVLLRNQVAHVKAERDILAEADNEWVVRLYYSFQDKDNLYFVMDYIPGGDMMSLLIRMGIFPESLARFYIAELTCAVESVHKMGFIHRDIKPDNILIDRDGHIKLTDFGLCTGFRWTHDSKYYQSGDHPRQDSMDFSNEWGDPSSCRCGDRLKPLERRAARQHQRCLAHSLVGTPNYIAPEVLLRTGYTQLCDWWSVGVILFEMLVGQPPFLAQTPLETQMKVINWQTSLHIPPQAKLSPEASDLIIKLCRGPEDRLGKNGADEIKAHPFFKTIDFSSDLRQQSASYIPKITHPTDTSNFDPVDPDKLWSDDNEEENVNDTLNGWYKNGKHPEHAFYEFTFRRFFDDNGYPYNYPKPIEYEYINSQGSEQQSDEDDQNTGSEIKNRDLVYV

[24] = target: Activin receptor type-1B (Homo sapiens) (UniProt P36896); assay: Binding affinity to wild-type human ACVR1B (S187 to I505 residues) expressed in Escherichia coli BL21 at 1 uM by Kinomescan method relative to control

Chain of Tyrosine-protein kinase Fer (Homo sapiens) (P16591 whole entry, looked up, the tested form may be a part): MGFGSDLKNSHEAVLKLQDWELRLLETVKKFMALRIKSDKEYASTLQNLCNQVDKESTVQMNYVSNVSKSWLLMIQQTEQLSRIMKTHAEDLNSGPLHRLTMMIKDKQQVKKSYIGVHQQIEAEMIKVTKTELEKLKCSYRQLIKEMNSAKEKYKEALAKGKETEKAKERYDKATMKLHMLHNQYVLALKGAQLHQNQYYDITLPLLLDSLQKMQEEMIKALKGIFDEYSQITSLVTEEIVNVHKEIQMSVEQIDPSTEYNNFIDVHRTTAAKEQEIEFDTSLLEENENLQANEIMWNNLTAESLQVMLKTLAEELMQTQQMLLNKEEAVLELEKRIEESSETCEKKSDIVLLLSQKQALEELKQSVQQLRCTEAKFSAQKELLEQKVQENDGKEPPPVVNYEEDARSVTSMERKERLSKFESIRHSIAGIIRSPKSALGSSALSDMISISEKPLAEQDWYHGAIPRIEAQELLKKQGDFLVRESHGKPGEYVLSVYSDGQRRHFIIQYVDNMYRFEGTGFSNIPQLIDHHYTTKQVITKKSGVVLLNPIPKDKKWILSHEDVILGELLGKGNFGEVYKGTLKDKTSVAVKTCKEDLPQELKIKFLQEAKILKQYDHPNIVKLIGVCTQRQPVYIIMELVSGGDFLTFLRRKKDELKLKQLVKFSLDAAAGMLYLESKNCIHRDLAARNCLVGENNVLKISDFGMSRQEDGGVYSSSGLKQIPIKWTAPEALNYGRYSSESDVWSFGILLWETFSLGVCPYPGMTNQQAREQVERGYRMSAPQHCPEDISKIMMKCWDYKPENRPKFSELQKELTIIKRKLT

## CCC(=O)Nc1ccc(C(=O)Nc2ccc(Nc3ncc4c(n3)N(C)c3ccc(C)cc3C(=O)N4C)cc2)cc1
[1]
  Activity: 85%
[2]
  Activity: 100%
[3]
  Activity: 88%
[4]
  Activity: 84%
[5]
  Activity: 58%
[6]
  Activity: 76%
[7]
  Activity: 100%
[8]
  Activity: 3.5%
[9]
  Activity: 90%
[10]
  Activity: 76%
[11]
  Activity: 81%
[12]
  Activity: 100%
[13]
  Activity: 85%
[14]
  Activity: 100%
[15]
  Activity: 100%
[16]
  Activity: 70%
HeLa
  IC50: < 1 nM
[17]
  Activity: 95%
[18]
  Activity: 84%
[19]
  Activity: 64%
[20]
  Activity: 60%
[21]
  Activity: 63%
[22]
  Activity: 83%
[23]
  Activity: 100%
[24]
  Activity: 100%

## C=CC(=O)Nc1ccc(C(=O)Nc2ccc(Nc3ncc4c(n3)N(C)c3ccc(C)cc3C(=O)N4C)cc2)cc1
[1]
  Activity: 78%
[2]
  Activity: 99%
[3]
  Activity: 100%
[4]
  Activity: 88%
[5]
  Activity: 86%
[6]
  Activity: 72%
[7]
  Activity: 100%
[8]
  Activity: 100%
[9]
  Activity: 99%
[10]
  Activity: 88%
[11]
  Activity: 98%
[12]
  Activity: 100%
[13]
  Activity: 89%
[14]
  Activity: 94%
[15]
  Activity: 100%
[16]
  Activity: 93%
HeLa
  IC50: < 1 nM
[17]
  Activity: 100%
[18]
  Activity: 100%
[19]
  Activity: 91%
[20]
  Activity: 77%
[21]
  Activity: 91%
[22]
  Activity: 90%
[23]
  Activity: 99%
[24]
  Activity: 85%
